Our source for the cytotoxicity values is ChEMBL document CHEMBL4513216, “Probing the Open Global Health Chemical Diversity Library for Multistage-Active Starting Points for Next-Generation Antimalarials” (ACS Infect Dis, 2020).

The data set can be described thus: Toxicity liver stage against HepG2, at 10uM. More on the design: test concentration 10 uM, cell line HepG2-A16-CD81EGFP. The conditions noted are these: human, HepG2-A16-CD81EGFP cells; read-out: INHIBITION
Type of data set: cell-based. An outline of the steps: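 Uninfected HepG2-A16-CD81EGFP cells, 3 × 10^3 per well, 1536-well, plated on prespotted compound at 10 μM final, parasite-free screening media added to match infected plates; puromycin 10 μM positive, DMSO 0.5% negative; run in parallel with 48 h PbLuc assay at 37 °C, 5% CO2; viability by CellTiter-Glo luminescence, normalized to controls.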

On to `COc1cc(N2CCc3ncnc(-c4cnn(C)c4)c3CC2)ncn1`, for which the cytotoxicity at 10 µM was found to be 8.46%.

Turning to `O=C(NCC1CC1)[C@H]1C[C@@H]2[C@@H](C1)OCCN2Cc1cccnc1`, the cytotoxicity at 10 µM stood at 4.09%.

`CCOc1cc(NC(=O)N2CCC(c3nnc[nH]3)CC2)ccc1C`: the cytotoxicity at 10 µM was found to be 14.5%.

Consider `COc1ccc(CCC(=O)NC2CCC(O)CC2)cc1OC` (stereo not given), for which the cytotoxicity at 10 µM was -5.26%.

For `COCCN1CCN(CC(=O)N(C)Cc2cccc(F)c2)CC1C` (stereo not given), the cytotoxicity at 10 µM is -151%.

On to `CCN1CCn2c(C)cnc2C12CCN(C(=O)C(C)C)CC2`, for which the cytotoxicity at 10 µM stood at 3.06%.

With `CCC(C)NC(=O)c1ccc(NC(=O)CCCn2cncn2)c(C)c1` (stereo not given), the cytotoxicity at 10 µM was -10.7%.

Take `CC(=O)Nc1ccc(CN(C)Cc2snnc2C)cc1`: the cytotoxicity at 10 µM was -2.17%.

For `CCc1c(C)nc2cc(C3CCN(Cc4cccc(F)c4)C3)nn2c1O` (stereo not given), the cytotoxicity at 10 µM is -6.43%.

Consider `Cc1nn(C)c(C)c1CN1CCCC(c2ccc(C(=O)O)cc2)C1` (stereo not given), for which the cytotoxicity at 10 µM was -8.82%.

Turning to `O=C(NCc1ccco1)Nc1ccc2nc(N3CCOCC3)oc2c1`, the cytotoxicity at 10 µM is 4.17%.

On to `Cc1nc(C)n(CC2CCCN2Cc2nc(-c3ccccn3)no2)n1` (stereo not given), for which the cytotoxicity at 10 µM is -9.48%.

Take `CCc1nnc2n1CCN(C(=O)CN(CC)CC)C2`: the cytotoxicity at 10 µM was -3.14%.

Regarding `O=C(NCCc1noc(C2CCCC2)n1)c1cn2ccsc2n1`, the cytotoxicity at 10 µM is -0.454%.

Consider `CNc1ccc(Cl)cc1C(=O)N1CCC(Cn2cc(CN)nn2)CC1`, for which the cytotoxicity at 10 µM was -2.37%.

With `CCN(CC)c1ccc2ccc(C(=O)N(C)C)cn12`, the cytotoxicity at 10 µM came to 0.626%.

For `CCCOc1ccc(CNC(=O)N2CCC(C(N)=O)C2)cc1` (stereo not given), the cytotoxicity at 10 µM is -5.87%.

Take `NC(=O)c1ccc(-n2ccnc2C2CC2)cc1N1CCCC1`: the cytotoxicity at 10 µM is -3.82%.

With `CC1CCN(S(=O)(=O)c2cccnc2)c2ccccc2S1` (stereo not given), the cytotoxicity at 10 µM came to 5%.

`CCc1nnc2n1CCN(C(=O)C(C)Oc1cccc(C#N)c1)C2` (stereo not given): the cytotoxicity at 10 µM came to 0.855%.

For the molecule `CCOCCN1CCC(c2cncc(C)n2)CC1`, the cytotoxicity at 10 µM was -2.58%.

With `N#Cc1nccnc1N1CCC(COCc2ccccc2)C1` (stereo not given), the cytotoxicity at 10 µM was 7.78%.

Turning to `Cn1c(=O)ccn(CC(=O)Nc2cccnc2)c1=O`, the cytotoxicity at 10 µM was -1.58%.

For the molecule `CNS(=O)(=O)c1ccc(CNC(=O)NCc2cc[nH]n2)cc1`, the cytotoxicity at 10 µM was 1.91%.

For the molecule `CC1CN(CCOc2ccccc2C#N)CCN1Cc1nccn1C` (stereo not given), the cytotoxicity at 10 µM is -10.8%.

As for `Cc1nc(CN2C[C@H]3C[C@H](C(=O)NCC4CC4)N(C)[C@H]3C2)cs1`, the cytotoxicity at 10 µM is -5.13%.

On to `Cn1cc(C(=O)N2CC[C@@]3(O)CCN(C4CCCCC4)C[C@H]3C2)cn1`, for which the cytotoxicity at 10 µM was -131%.

Take `COCC1CN(c2ccc3c(Cl)ccnc3c2F)CCO1` (stereo not given): the cytotoxicity at 10 µM is 25%.

Turning to `CCC(=O)NCC(c1ccc(SC)cc1)N1CCc2sccc2C1` (stereo not given), the cytotoxicity at 10 µM worked out at 4.05%.

With `COc1ccsc1C(=O)NCCNc1ccccc1`, the cytotoxicity at 10 µM is -4.15%.

In the case of `CS(=O)(=O)N1CC[C@H]2O[C@H](C(=O)NCc3cccnc3)CC[C@H]21`, the cytotoxicity at 10 µM is -7.24%.

Regarding `Cc1cccc(C(=O)N2CCCC2)c1NCC(=O)NC(C)(C#N)C1CC1` (stereo not given), the cytotoxicity at 10 µM was -6.8%.

With `CC(C)(C)c1cnc(CN2CCCS2(=O)=O)o1`, the cytotoxicity at 10 µM is 2.07%.

Consider `COc1ccc(OC)c(NC(=O)c2nc3ccccc3n(C)c2=O)c1`, for which the cytotoxicity at 10 µM was -4.71%.

As to `CCn1ncc2c1C(COC)CN(Cc1ccco1)C2` (stereo not given), the cytotoxicity at 10 µM was 7.1%.

Turning to `COc1cccc(F)c1C(C)NC(=O)NCCc1ccc(C)nc1` (stereo not given), the cytotoxicity at 10 µM was -2.13%.

`Cn1cc(C2=CCN(CCC(=O)NCc3ccc(Cl)cc3)CC2)cn1`: the cytotoxicity at 10 µM is -1.77%.

With `OC1(CN(Cc2cccnc2)C2CCCCC2)CNCCOC1` (stereo not given), the cytotoxicity at 10 µM is -21%.

Take `CCS(=O)(=O)N1Cc2nccn2CC(CN2CCCC2)C1` (stereo not given): the cytotoxicity at 10 µM is -124%.

Turning to `CC(NC(=O)NCCC(=O)OC(C)(C)C)c1nncn1C` (stereo not given), the cytotoxicity at 10 µM turned out to be 2.49%.
